Consider 3 compounds from ChEMBL document CHEMBL5154715, “Phenolic Lipids Derived from Cashew Nut Shell Liquid to Treat Metabolic Diseases” (J Med Chem, 2022).

In assay [1] the target is T1, Peroxisome proliferator-activated receptor alpha (Mus musculus) (UniProt P23204).
T1 sequence (whole entry): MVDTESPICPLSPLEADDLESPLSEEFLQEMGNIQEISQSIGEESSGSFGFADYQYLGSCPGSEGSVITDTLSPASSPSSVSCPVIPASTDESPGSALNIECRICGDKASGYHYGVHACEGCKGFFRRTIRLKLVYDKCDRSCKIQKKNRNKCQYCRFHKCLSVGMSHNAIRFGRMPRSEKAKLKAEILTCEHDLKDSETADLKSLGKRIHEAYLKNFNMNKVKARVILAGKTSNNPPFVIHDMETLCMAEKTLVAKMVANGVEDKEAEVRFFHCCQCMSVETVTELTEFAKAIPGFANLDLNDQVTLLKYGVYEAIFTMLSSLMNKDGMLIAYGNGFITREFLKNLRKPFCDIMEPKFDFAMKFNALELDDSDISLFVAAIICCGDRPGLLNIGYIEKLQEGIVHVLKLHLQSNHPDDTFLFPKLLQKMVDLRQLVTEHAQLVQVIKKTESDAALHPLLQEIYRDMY
Kind of assay: Agonist activity at human PPARalpha in mouse hepatocytes assessed as induction of Pdk4 mRNA expression at 50 uM incubated for 16 hrs by quantitative real-time PCR analysis. The assay is classed as cell-based. The note with it: Hepatocyte, filed as agonist. The procedure, abridged: (§1)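 Collagenase-perfused mouse primary hepatocytes from WT mice, plated 2 h in attachment medium, overnight in M199 with 5% charcoal-stripped FBS and 1 nM insulin. Treated next day in serum-free M199 with 50 μM compound for 16 h. RNA qPCR (SYBR Green), comparative Ct method.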
(In qPCR the cycle at which signal appears reflects the starting amount.)

For assay [2], the target named is T2, Peroxisome proliferator-activated receptor delta (Homo sapiens) (UniProt Q03181).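 Also: reporter gene assay with luciferase read-out normalized to beta-galactosidase, measuring agonist activation of PPARδ expressed in HEK293 cells.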
T2 sequence (whole entry): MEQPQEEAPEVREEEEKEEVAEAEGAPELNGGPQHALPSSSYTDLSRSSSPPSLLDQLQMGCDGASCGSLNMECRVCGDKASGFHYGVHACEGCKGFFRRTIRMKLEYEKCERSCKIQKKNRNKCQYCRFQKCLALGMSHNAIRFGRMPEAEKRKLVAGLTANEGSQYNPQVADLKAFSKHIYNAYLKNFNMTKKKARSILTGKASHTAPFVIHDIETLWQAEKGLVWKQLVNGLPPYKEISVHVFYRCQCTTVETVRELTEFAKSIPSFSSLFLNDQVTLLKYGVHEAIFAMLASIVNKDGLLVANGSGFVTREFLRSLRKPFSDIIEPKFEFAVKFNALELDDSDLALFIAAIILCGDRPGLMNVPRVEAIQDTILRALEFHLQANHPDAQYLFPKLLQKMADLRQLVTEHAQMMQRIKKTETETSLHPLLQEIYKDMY
The settings on record: HEK293, filed as agonist.

In assay [3] the target is T3, Peroxisome proliferator-activated receptor alpha (Homo sapiens) (UniProt Q07869).
T3 sequence (whole entry): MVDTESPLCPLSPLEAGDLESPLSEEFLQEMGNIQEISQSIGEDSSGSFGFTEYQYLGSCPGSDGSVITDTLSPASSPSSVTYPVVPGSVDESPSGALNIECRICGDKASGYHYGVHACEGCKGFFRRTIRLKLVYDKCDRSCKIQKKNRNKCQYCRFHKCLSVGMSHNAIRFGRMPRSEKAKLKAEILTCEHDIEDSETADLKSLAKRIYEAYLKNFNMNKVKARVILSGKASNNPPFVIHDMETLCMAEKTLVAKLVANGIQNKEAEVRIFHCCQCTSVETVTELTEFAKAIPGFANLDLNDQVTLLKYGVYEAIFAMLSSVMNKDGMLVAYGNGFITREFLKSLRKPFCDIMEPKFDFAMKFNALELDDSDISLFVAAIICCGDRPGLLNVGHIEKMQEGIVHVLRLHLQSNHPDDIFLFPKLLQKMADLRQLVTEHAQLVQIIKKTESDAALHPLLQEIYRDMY
Kind of assay: Agonist activity at human PPARalpha expressed in HEK293 cells assessed as maximal activity by luciferase/beta-galactosidase reporter gene assay relative to GW7647. The format is cell-based. The procedure, abridged:
(§2)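 HEK293 cells in charcoal-stripped FBS, calcium phosphate co-transfected with GAL4-hPPAR LBD fusion, UAS-luciferase and β-galactosidase. Ligand added 6–8 h post transfection, full dose–response, harvested 14–16 h later. Luciferase normalized to β-galactosidase.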
(Reporter assays use an easily measured gene product as a stand-in for the process of interest.)

Assay [4] addresses T4, Peroxisome proliferator-activated receptor gamma (Homo sapiens, UniProt P37231).
T4 sequence (P37231 whole entry): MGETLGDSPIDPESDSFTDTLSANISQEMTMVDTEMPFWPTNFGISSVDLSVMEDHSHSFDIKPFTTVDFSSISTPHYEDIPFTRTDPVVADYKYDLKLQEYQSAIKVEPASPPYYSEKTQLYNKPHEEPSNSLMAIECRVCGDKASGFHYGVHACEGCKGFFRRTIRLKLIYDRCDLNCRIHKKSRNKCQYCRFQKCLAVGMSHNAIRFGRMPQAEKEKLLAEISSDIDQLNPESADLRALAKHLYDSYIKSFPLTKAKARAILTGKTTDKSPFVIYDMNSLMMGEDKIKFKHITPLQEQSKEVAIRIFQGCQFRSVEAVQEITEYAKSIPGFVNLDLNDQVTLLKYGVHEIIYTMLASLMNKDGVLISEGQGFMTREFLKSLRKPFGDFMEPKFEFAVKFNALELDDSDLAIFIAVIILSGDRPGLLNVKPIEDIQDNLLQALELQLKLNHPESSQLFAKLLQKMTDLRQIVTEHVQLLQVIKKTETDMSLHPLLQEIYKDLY
Kind of assay: Agonist activity at human PPARgamma expressed in HEK293 cells by luciferase/beta-galactosidase reporter gene assay. The format is cell-based. The procedure, abridged:
as §2

The target in assay [5] is T3, Peroxisome proliferator-activated receptor alpha (Homo sapiens). Kind of assay: Agonist activity at human PPARalpha transfected in HEK293 cells assessed as relative luciferase unit at 50 uM measured after 16 hrs by luciferase reporter gene assay. The note with it: filed as agonist. The format is cell-based. Summed up:
(§3)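 GAL4-hPPAR (α or γ) plus UAS-luciferase and β-galactosidase transiently co-transfected into HEK293 cells, then treated with 50 μM compound for 16 h. RLU = luciferase/β-galactosidase × time, vehicle (DMSO) set to 1. Mean ± SD, N = 3; one-way ANOVA with Holm–Šidák vs vehicle.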

The target in assay [6] is T5, Peroxisome proliferator-activated receptor gamma (Homo sapiens) (UniProt P37231).
T5 sequence (whole entry): T4 sequence (P37231 whole entry)
Kind of assay: Agonist activity at human PPARgamma transfected in HEK293 cells assessed as relative luciferase unit at 50 uM measured after 16 hrs by luciferase reporter gene assay. The note with it: filed as agonist. The assay is classed as cell-based. Summed up: as §3

Assay [7] deals with T1, Peroxisome proliferator-activated receptor alpha (Mus musculus). Kind of assay: Agonist activity at human PPARalpha in mouse hepatocytes assessed as induction of cd36 mRNA expression at 50 uM incubated for 16 hrs by quantitative real-time PCR analysis. The format is cell-based. The settings on record: Hepatocyte, filed as agonist. The procedure, abridged: as §1
Assay [8] has the same target. Put plainly: Agonist activity at human PPARalpha in mouse hepatocytes assessed as induction of fabp1 mRNA expression at 50 uM incubated for 16 hrs by quantitative real-time PCR analysis. The assay is classed as cell-based. The note with it: Hepatocyte, filed as agonist. The procedure, abridged: as §1
In assay [9] the target is T6, Peroxisome proliferator-activated receptor alpha (Homo sapiens, UniProt Q07869).
T6 sequence (Q07869 whole entry): T3 sequence (whole entry)
Kind of assay: Agonist activity at human PPARalpha expressed in HEK293 cells by luciferase/beta-galactosidase reporter gene assay. The assay is classed as cell-based. The procedure, abridged:
as §2

The target in assay [10] is T7, Peroxisome proliferator-activated receptor gamma (Mus musculus) (UniProt P37238).
T7 sequence (whole entry): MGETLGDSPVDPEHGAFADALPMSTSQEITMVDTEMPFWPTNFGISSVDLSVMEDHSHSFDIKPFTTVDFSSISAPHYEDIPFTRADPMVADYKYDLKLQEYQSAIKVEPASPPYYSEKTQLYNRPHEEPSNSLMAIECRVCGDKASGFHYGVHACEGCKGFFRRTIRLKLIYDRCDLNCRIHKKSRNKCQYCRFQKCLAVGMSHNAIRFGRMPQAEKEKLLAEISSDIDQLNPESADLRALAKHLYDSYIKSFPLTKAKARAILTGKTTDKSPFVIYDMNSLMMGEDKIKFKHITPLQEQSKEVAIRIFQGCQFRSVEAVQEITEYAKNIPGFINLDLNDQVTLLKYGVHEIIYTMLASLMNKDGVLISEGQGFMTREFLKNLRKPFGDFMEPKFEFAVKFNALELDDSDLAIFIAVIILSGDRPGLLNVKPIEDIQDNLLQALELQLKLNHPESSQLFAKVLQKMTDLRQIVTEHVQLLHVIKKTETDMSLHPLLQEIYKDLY
Kind of assay: Agonist activity at human PPARgamma in mouse 3T3-L1 cells assessed as induction of Glut4 mRNA expression at 25 uM incubated for 11 days by quantitative real-time PCR analysis. The settings on record: filed as agonist, time 11.0 day.

For assay [11], the target named is T7, Peroxisome proliferator-activated receptor gamma (Mus musculus). Kind of assay: Agonist activity at human PPARgamma in mouse 3T3-L1 cells assessed as induction of Adipoq-mRNA expression at 25 uM incubated for 11 days by quantitative real-time PCR analysis. The settings on record: filed as agonist, time 11.0 day.
For assay [12], the system named is Danio rerio. Kind of assay: In vivo agonist activity at human GFP-tagged PPARalpha in transgenic zebrafish assessed as increase in GFP expression in muscle at 5 uM measured after 14 hrs by microscopy.
Assay [13] addresses T1, Peroxisome proliferator-activated receptor alpha (Mus musculus). Put plainly: Agonist activity at human PPARalpha in mouse hepatocytes assessed as induction of Fgf21 mRNA expression at 50 uM incubated for 16 hrs by quantitative real-time PCR analysis. The assay is classed as cell-based. The note with it: Hepatocyte, filed as agonist. The procedure, abridged:
as §1

Assay [14] deals with Danio rerio. Put plainly: In vivo agonist activity at human GFP-tagged PPARalpha in transgenic zebrafish assessed as increase in GFP expression in CNS at 5 uM measured after 14 hrs by microscopy.
Assay [15] has as its system Danio rerio. Kind of assay: In vivo agonist activity at human GFP-tagged PPARalpha in transgenic zebrafish assessed as increase in GFP expression in epidermis at 5 uM measured after 14 hrs by microscopy.
Assay [16] has as its system Danio rerio. Put plainly: In vivo agonist activity at human GFP-tagged PPARalpha in transgenic zebrafish assessed as increase in GFP expression in retina at 5 uM measured after 14 hrs by microscopy.
Assay [17] has as its system Danio rerio. Put plainly: In vivo agonist activity at human GFP-tagged PPARalpha in transgenic zebrafish assessed as increase in GFP expression in heart at 5 uM measured after 14 hrs by microscopy.
Assay [18] relates to Danio rerio. Kind of assay: In vivo agonist activity at human GFP-tagged PPARalpha in transgenic zebrafish assessed as increase in GFP expression in heart at 1.5 uM measured after 14 hrs by microscopy.
Assay [19] relates to Danio rerio. Put plainly: In vivo agonist activity at human GFP-tagged PPARgamma in transgenic zebrafish assessed as increase in GFP expression in muscle at 1 uM measured after 14 days by microscopy. The format is functional, organism-based. The note with it: time 14.0 day.
Assay [20] has as its system Danio rerio. Kind of assay: In vivo agonist activity at human GFP-tagged PPARalpha in transgenic zebrafish assessed as increase in GFP expression in muscle at 1.5 uM measured after 14 hrs by microscopy.
In assay [21] the test system is Danio rerio. Kind of assay: In vivo agonist activity at human GFP-tagged PPARalpha in transgenic zebrafish assessed as increase in GFP expression in yolk sac at 1.5 uM measured after 14 hrs by microscopy.
Assay [22] has as its system Danio rerio. Kind of assay: In vivo agonist activity at human GFP-tagged PPARalpha in transgenic zebrafish assessed as increase in GFP expression in brain at 1.5 uM measured after 14 hrs by microscopy.
In assay [23] the test system is Danio rerio. Put plainly: In vivo agonist activity at human GFP-tagged PPARgamma in transgenic zebrafish assessed as increase in GFP expression in CNS at 1 uM measured after 14 days by microscopy. The assay is classed as functional, organism-based. The note with it: time 14.0 day.

Calls of active or inactive are those of the source. The rule behind the calls is not given here.

For the compound `CCCCCC/C=C\CCCCCCCc1cccc(OCC(=O)OCC)c1`, the outcome in assay [1], in assay [5], in assay [6], in assay [7], in assay [8] and in assay [10] was Active. Also, the outcome in [11] was Active. In addition, the results for the EC50 in assay [2], in assay [4] and in [9] were 7.1 µM, over 50 µM and 4.4 µM, respectively. For the same compound, the Emax in [3] came to 30%.

Regarding `Cc1cccc(Nc2cc(Cl)nc(SCC(=O)O)n2)c1C`, the result (in [1]; in the assay on Danio rerio [12]; in assay [13]; with Danio rerio [14]; in the assay with Danio rerio [15]; in the assay on Danio rerio [16]) was Active. Further, the result (in the assay with Danio rerio [17]; in [7]; in assay [8]) was Active.

Consider `Cc1cc(SCc2sc(-c3ccc(C(F)(F)F)c(F)c3)nc2C)ccc1OCC(=O)O`, for which the outcome with Danio rerio [18], with Danio rerio [19], in the assay with Danio rerio [20], in the assay on Danio rerio [21], with Danio rerio [22] and with Danio rerio [23] was Active.
